Data reported in ChEMBL document CHEMBL2311500, “Identification and characterization of small molecules as potent and specific EPAC2 antagonists” (J Med Chem, 2013).
pIC50: −log10 of the molar value. Activity calls are given as the source filed them. No cut-off for these calls is given here.

What was measured:
[1] = molecular target: T1, Rap guanine nucleotide exchange factor 4 (Homo sapiens, UniProt Q8WZA2); assay: Inhibition of recombinant EPAC2 (unknown origin) assessed as inhibition of cAMP-mediated guanine nucleotide exchange factor activity at 25 uM by spectrofluorometric analysis
Outline: (§1)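 Purified recombinant full-length EPAC1 or EPAC2 with 0.2 µM Mant-GDP-loaded Rap1B(1-167) in 50 mM Tris pH 7.5, 50 mM NaCl, 5 mM MgCl2, 1 mM DTT and 20 µM unlabeled GDP. […] Fluorescence decay (ex 366/em 450 nm) was recorded every 60 s over 6000 s.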
Target sequence in this assay (Q8WZA2 whole entry, looked up): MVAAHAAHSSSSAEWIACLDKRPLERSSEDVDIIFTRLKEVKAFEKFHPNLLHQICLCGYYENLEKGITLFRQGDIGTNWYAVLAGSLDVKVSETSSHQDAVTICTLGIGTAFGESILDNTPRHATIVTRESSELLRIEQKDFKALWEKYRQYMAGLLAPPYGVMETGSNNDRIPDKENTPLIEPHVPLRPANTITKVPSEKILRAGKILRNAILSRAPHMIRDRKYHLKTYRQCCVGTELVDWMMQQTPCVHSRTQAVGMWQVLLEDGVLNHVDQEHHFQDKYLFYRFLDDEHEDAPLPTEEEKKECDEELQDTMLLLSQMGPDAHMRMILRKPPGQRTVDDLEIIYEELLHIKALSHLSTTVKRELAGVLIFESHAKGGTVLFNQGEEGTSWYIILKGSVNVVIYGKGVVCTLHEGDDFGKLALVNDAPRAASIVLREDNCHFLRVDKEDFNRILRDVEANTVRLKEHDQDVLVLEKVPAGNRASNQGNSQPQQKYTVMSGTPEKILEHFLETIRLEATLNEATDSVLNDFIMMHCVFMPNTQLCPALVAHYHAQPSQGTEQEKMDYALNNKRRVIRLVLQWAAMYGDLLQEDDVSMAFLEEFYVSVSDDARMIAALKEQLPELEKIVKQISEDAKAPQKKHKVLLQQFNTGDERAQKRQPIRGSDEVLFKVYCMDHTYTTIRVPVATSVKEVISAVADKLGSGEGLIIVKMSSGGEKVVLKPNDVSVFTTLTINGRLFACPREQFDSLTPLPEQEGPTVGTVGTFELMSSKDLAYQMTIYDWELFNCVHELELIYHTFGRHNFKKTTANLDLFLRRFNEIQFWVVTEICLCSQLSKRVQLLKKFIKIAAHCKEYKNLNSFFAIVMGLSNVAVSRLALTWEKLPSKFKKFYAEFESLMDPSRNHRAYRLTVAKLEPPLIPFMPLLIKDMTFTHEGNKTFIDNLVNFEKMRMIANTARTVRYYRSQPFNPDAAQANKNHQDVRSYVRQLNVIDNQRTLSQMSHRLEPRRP

[2] = molecular target: T2, Rap guanine nucleotide exchange factor 3 (Homo sapiens) (UniProt O95398); assay: Inhibition of recombinant EPAC1 (unknown origin) assessed as inhibition of cAMP-mediated RAP1-GDP exchange activity at 25 uM by spectrofluorometric analysis; outline: as §1
T2 sequence (whole entry): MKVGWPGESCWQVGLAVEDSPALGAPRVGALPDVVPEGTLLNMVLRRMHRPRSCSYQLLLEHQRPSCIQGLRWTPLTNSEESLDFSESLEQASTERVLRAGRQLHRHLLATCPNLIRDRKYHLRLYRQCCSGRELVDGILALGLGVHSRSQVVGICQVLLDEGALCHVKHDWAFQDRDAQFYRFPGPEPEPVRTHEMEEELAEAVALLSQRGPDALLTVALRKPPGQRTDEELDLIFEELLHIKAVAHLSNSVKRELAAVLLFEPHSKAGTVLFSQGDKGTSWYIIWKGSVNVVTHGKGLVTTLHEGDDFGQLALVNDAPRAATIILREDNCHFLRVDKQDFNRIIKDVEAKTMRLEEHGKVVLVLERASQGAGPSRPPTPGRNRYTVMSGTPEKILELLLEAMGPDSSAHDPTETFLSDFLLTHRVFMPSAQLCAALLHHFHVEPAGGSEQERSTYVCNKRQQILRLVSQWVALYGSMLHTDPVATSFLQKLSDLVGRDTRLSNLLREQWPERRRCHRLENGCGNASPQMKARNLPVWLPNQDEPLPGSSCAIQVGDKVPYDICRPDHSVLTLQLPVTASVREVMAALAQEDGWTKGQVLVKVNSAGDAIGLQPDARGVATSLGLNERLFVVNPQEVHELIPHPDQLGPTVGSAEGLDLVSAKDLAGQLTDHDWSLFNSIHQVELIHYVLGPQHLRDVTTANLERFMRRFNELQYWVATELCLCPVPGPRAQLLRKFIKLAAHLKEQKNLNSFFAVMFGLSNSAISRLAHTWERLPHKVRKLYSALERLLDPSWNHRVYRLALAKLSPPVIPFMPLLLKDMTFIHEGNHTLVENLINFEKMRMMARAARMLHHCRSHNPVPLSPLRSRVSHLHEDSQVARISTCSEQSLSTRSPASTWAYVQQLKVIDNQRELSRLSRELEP

Homo sapiens [3] = organism: Homo sapiens; assay: Inhibition of PKA2 (unknown origin) assessed as inhibition of cAMP-induced activation at 25 uM by spectrophotometric analysis
Outline: (§2)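 Coupled pyruvate kinase/lactate dehydrogenase assay following NADH oxidation at 340 nm, at room temperature. The reaction was started with Kemptide (0.26 mM final). H89 (25 µM) served as the inhibition control.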

Homo sapiens [4] = organism: Homo sapiens; assay: Inhibition of PKA1 (unknown origin) assessed as inhibition of cAMP-induced activation at 25 uM by spectrophotometric analysis; outline: as §2
[5] = molecular target: T1, Rap guanine nucleotide exchange factor 4; assay: Antagonist activity at recombinant EPAC2 (unknown origin) assessed 8-NBD-cAMP substrate fluorescence intensity by substrate competing assay
Target sequence in this assay (Q8WZA2 whole entry): as the sequence (Q8WZA2 whole entry, looked up) above

[6] = molecular target: T2, Rap guanine nucleotide exchange factor 3 (Homo sapiens); assay: Inhibition FL-tagged full length human EPAC1 expressed in HEK293 cells assessed as inhibition of 007-AM-induced activation at 10 uM by FRET assay; format: cell-based
HEK293 = assay: Inhibition of N-terminal CFP/C-terminal YFP tagged PKA (unknown origin) expressed in HEK293 cells assessed as inhibition of 8-Br-cAMP-AM-induced activation at 10 uM by FRET assay; format: cell-based; conditions: Homo sapiens
[7] = molecular target: T1, Rap guanine nucleotide exchange factor 4; conditions: HEK293, 10 uM
Target sequence in this assay (Q8WZA2 whole entry, looked up): as the sequence (Q8WZA2 whole entry, looked up) above

pIC50 [5] | SMILES | also measured
– | Cc1ccc(S(=O)(=O)c2c(C)cc(C)cc2C)cc1 | inhibition [1]: Active; inhibition [2]: inactive; inhibition (Homo sapiens [3]): inactive; inhibition (Homo sapiens [4]): inactive
5.42 | Cc1cc(C)c(S(=O)(=O)n2ccc3ncccc32)c(C)c1 | –
4.97 | Cc1cc(C)c(S(=O)(=O)n2ccc3cc(C(=O)O)ccc32)c(C)c1 | –
< 3.52 | CCc1cccn1S(=O)(=O)c1ccc(C(F)(F)F)cc1 | –
4.87 | Cc1cc(C)c(S(=O)(=O)c2ccc(O)cc2)c(C)c1 | –
5.40 | Cc1cc(C)c(S(=O)(=O)c2ccc(I)cc2)c(C)c1 | –
5.33 | CCc1cccn1S(=O)(=O)c1cc(C)cc(C)c1 | –
5.05 | Cc1cc(C)c(S(=O)(=O)n2ccc3cnccc32)c(C)c1 | –
5.40 | CCc1cccn1S(=O)(=O)c1ccc(C)cc1 | –
< 3.52 | COC(=O)c1ccc2c(ccn2S(=O)(=O)c2c(C)cc(C)cc2C)c1 | –
5.62 | Cc1cc(C)c(S(=O)(=O)n2ccc3cccnc32)c(C)c1 | –
6.40 | Cc1cc(C)c(Nc2cc(Cl)ccc2Cl)c(C)c1 | inhibition [1]: Active; inhibition [2]: inactive; inhibition (Homo sapiens [3]): inactive; inhibition (Homo sapiens [4]): inactive
5.89 | CCc1cccn1S(=O)(=O)c1ccc(C)cc1C | –
6.15 | Cc1cc(C)c(S(=O)(=O)c2cc(C)c(C)cc2C)c(C)c1 | –
6.05 | Cc1cc(C)c(Nc2cc(Cl)cc(Cl)c2)c(C)c1 | –
< 3.52 | Cc1cc(C)c(Nc2nc(C)c(C)s2)c(C)c1 | –

pIC50 [5] | SMILES | also measured
< 3.52 | Cc1cc(C)c(S(=O)(=O)c2ccc(C3CCCCC3)cc2)c(C)c1 | –
4.74 | Nc1ccc(Nc2ccc(N)cc2S(=O)(=O)O)cc1 | –
5.28 | CCc1cccn1S(=O)(=O)c1ccccc1C | –
< 3.52 | Cc1cc(C)c(S(=O)(=O)c2ccc(OC3CCN(C(=O)OC(C)(C)C)CC3)cc2)c(C)c1 | –
5.92 | Cc1cc(C)c(S(=O)(=O)n2ccc3ccccc32)c(C)c1 | –
– | O=S(=O)(NCCNC/C=C/c1ccc(Br)cc1)c1cccc2cnccc12 | inhibition (Homo sapiens [3]): Active; inhibition (Homo sapiens [4]): Active
5.42 | Cc1ccc(Nc2c(C)cc(C)cc2C)cc1 | –
< 3.52 | Cc1cc(C)c(S(=O)(=O)c2ccc(OC3CCCCC3)cc2)c(C)c1 | –
5.72 | COc1ccc(S(=O)(=O)c2c(C)cc(C)cc2C)cc1 | –
< 3.52 | Cc1cc(C)c(S(=O)(=O)c2ccc(-c3ccc(F)nc3)cc2)c(C)c1 | –
< 3.52 | Cc1cc(C)c(S(=O)(=O)c2ccc(OC3CCNCC3)cc2)c(C)c1 | –
< 3.52 | Cc1cc(C)c(S(=O)(=O)c2ccc(OCCN)cc2)c(C)c1 | –
4.90 | Cc1cc(C)c(S(=O)(=O)n2ccc3ccncc32)c(C)c1 | –
5.10 | CCc1cccn1S(=O)(=O)c1ccc(OC)cc1 | –
– | Cc1cc(C)c(S(=O)(=O)n2cc(C)cc2C)c(C)c1 | inhibition [6]: inactive; inhibition [1]: Active; inhibition (HEK293): inactive; inhibition [2]: inactive; inhibition [7]: Active; inhibition (Homo sapiens [3]): inactive; inhibition (Homo sapiens [4]): inactive

SMILES | pIC50 [5] | also measured
CCCCCc1ccc(S(=O)(=O)c2c(C)cc(C)cc2C)cc1 | < 3.52 | –
